# Screening data from PubChem BioAssay.
# Rows were chosen to be rich in hits. Some 1.8% of all compounds tested hit in one or more screens of this group.
# PERK inh = inhibitors of human PERK kinase; inhibition, % at 5.6 µM; CHO PERK-DD fusion, SEAP luminescence translation reporter; AID 1416; Q9NZJ5; 220,000 tested, 0.17% active;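 active = inhibition above the mean inhibition of all tested compounds plus 3 SD, set separately per screening campaign, cut at about 2.9% in these data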;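 also: PERK kinase domain activated by AP20187 dimerizer at 100 nM; 0% = DMSO with dimerizer and 100% = rapamycin at 8.4 µM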
# STAT3 blocker = inhibitors of IL-6 induced STAT3 signaling | inhibition, % at 5.5 µM | U3A cells, IL-6 STAT3-luciferase reporter, luminescence; host cell line lacks STAT1 | AID 862 | 190,000 tested, 0.89% active;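 active = inhibition above the mean inhibition across all screened compounds plus 3 SD, cut at about 44% in these data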;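 also: 0% = DMSO only wells and 100% = 100 µM nifuroxazide control wells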
# STAT1 blocker = reduces IFN-gamma driven STAT1 reporter signal; inhibition, % at 5.5 µM; NIH 3T3 STAT1-luciferase reporter, luminescence; AID 920; 200,000 tested, 0.35% active;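 active = inhibition above a set limit, the mean inhibition across all tested compounds plus 3 SD, cut at about 34% in these data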;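 also: 0% = IFN-gamma with DMSO and 100% = IFN-gamma with 300 µM nifuroxazide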
# STAT3 act-1 = STAT3 signaling activation; U3A cells, IL-6 STAT3-luciferase reporter, luminescence; 100% = signal with IL-6 EC80 alone; activation (% of control), % at 5.6 µM; 190,000 tested, 0.91% active; AID 871;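 active = activation above the screen-wide mean of compound activation plus 3 SD, cut at about 130% in these data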;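 also: 0% = background luminescence of wells with medium and substrate only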
#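 system = STAT3-luciferase reporter U3A cells | reagent = IL-6 stimulus at 33 ng/mL final | timing = 1 h compound pre-exposure, 6 h IL-6 stimulation, 37 °C | measured by = luminescence | evaluation = % activation versus median of IL-6-stimulated wells | control set = IL-6-only wells as 100% reference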
# STAT3 act-2 = confirmation of STAT3 signaling activators; 1,200 tested, 64% active; potentiation (% of control), % at 5.7 µM; shares compounds with STAT3 act-1; U3A STAT3-luciferase reporter, IL-6 potentiation, luminescence; U3A cells lack STAT1; 100 means same as IL-6 alone; AID 1267;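 active = percent activation of the STAT3 luciferase reporter above a set limit taken from the earlier primary screen, cut at about 130% in these data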;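 also: 0% = background signal of medium plus substrate and 100% = median of IL-6 with DMSO wells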
# NFkB act STAT3ct = counter-screen for STAT3 activators: NF-kappaB activation; activation (% of control), % at 5.7 µM; human cells, NF-kappaB reporter activation; 1,200 tested, 11% active; shares compounds with STAT3 act-1; in the data active = activation above about 120%;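 also: reporter induced by TNF-alpha stimulation; 100% = median of stimulated DMSO wells and 0% = no signal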
# STAT1 act STAT3c = counter-screen for STAT3 activators: STAT1 activation; shares compounds with STAT3 act-1; NIH 3T3 STAT1-luciferase reporter, IFN-gamma, luminescence; activation (% of control), % at 5.7 µM; 1,200 tested, 13% active;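 active = activation above the solvent-only control well mean plus 3 SD, set per screening run, cut at about 120% in these data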;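 also: 100% = IFN-gamma with DMSO median signal so 100% means no change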
# * marks the source's active call; other numbers are inactive results; nt = no result shown.
SMILES,PERK inh,STAT3 blocker,STAT1 blocker,STAT3 act-1,STAT3 act-2,NFkB act STAT3ct,STAT1 act STAT3c
c1ccc(-c2noc(-c3ccncc3)n2)nc1,0,34,-26,72,nt,nt,nt
COc1cc(C2SCC(=O)N2c2nnc(C34CC5CC(CC(C5)C3)C4)s2)cc(OC)c1OC (stereo not given),0,-58,1,165*,142*,108,111
CC(CCc1ccccc1)NC(=O)c1ccccc1 (stereo not given),-2,0,-1,105,nt,nt,nt
N#Cc1c(C(F)(F)F)cc(-c2ccccc2)nc1SCCN1CCOCC1,-1,-56,11,152*,146*,105,96
CCc1cc(CN2CCOCC2)c(NC(=O)c2ccccc2)s1,0,-46,-5,139*,143*,107,110
CC1CCCC(C)N1C(=O)Cn1cc(/C=C2/C(=O)Nc3ccccc32)c2ccccc21 (stereo not given),-1,-70,-4,158*,151*,99,103
O=C(CN1CCOCC1)c1c[nH]c2ccccc12,0,-5,1,108,nt,nt,nt
CCNC(=O)c1ccc(C2SCC(=O)N2CCc2ccccc2)cc1 (stereo not given),-1,26,2,81,nt,nt,nt
CC(C)CC(C(=O)NC(C)(C)C)N(CC1CCCO1)C(=O)c1snc(C(N)=O)c1N (stereo not given),0,-6,-6,107,nt,nt,nt
O=c1cc(-c2ccccc2)[nH]n1-c1nc2ccccc2[nH]1,0,-53,-14,155*,141*,157*,141*
Cc1ccc([N+](=O)[O-])c(C(=O)N/N=C/c2cccnc2)c1,1,nt,nt,nt,nt,nt,nt
C/C(=N\Nc1nc(-c2cc(C)ccc2C)cs1)c1cc2c(ccc3ccccc32)oc1=O,1,-47,2,146*,106,100,95
Cn1c(=O)c(C(=O)Nc2ccccn2)c(O)c2ccccc21,2,-44,-23,139*,178*,115,181*
Cc1ccc(NC(=O)CCCc2nc3ccccc3s2)c(O)c1,-1,-24,5,129,nt,nt,nt
COc1ccc(C(=O)NCC(=O)OCC(=O)c2ccc3c(c2)NC(=O)CO3)cc1OC,0,12,-1,96,nt,nt,nt
O=C1c2ccccc2C(=O)N1OCc1ccccc1,1,-40,-10,137*,114,103,105
N#CC1=C(N)Oc2n[nH]c(-c3cccs3)c2C1c1cccs1 (stereo not given),0,-89,24,176*,114,116,72
Oc1ccc(-c2cccc(-c3ccc(O)cc3)n2)cc1,-1,14,-14,89,nt,nt,nt
O=C(CN1CCC2(CC1)OCCO2)c1c[nH]c2ccccc12,0,-54,-3,148*,123,105,98
Cc1cc(NC(=S)NC(=O)/C=C/c2ccc(S(=O)(=O)N3CCOCC3)cc2)ccc1Br,2,2,0,102,nt,nt,nt
Cc1nc(-c2cccc(NC(=O)c3cccs3)c2)cs1,-1,15,-15,89,nt,nt,nt
O=Cc1cc2ccccc2nc1SCc1ccc(Cl)cc1,1,-65,-12,161*,130,101,102
Cc1ccc(/C=C/C(=O)NCc2cccs2)o1,1,4,-9,99,nt,nt,nt
CCOC(=O)c1[nH]c2ccccc2c1NC(=O)CC,0,-110,9,194*,148*,108,96
O=C(/C=C1\C(=O)Nc2ccccc21)/C=C1\C(=O)Nc2ccccc21,0,nt,nt,nt,nt,nt,nt
O=C(Oc1ccccc1O)c1cccc2ccccc12,1,-42,-11,141*,132,102,103
Cc1cc(C(=O)N2CCc3c([nH]c4ccccc34)C2c2cccc(Cl)c2)nn1C (stereo not given),0,-53,1,153*,202*,112,122*
